Measured values as given in PMC12107431 (Nucleic Acids Research, 2025).
Substitutions are numbered along the chain they refer to. Names may count otherwise. “And” between values parts separate entries of the source, which are not always exact repeats. Equal values may be shown once. No end group written: not given here.

T1: ETO2-NHR4 (Homo sapiens, UniProt O75081)
T1 sequence (O75081 551-597): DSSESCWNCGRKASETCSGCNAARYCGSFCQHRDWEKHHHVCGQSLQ

B1: (M)PPPLx4 (GATAD2A residues 177-284, four polyproline-leucine motifs) (peptide, UniProt Q86YP4 177-284, looked up)
chain: QKPTGSVGSTVTTPPPLVRGTQNIPAGKPSLQTSSARMPGSVIPPPLVRGGQQASSKLGPQASSQVVMPPLVRGAQQIHSIRQHSSTGPPPLLLAPRASVPSVQIQGQ
B2: (M)PPPLx4: bacterially expressed GATAD2A residues 177–284 with four (M)PPPL motifs and C-terminal Twin-Strep-tag (protein)
chain: B1 chain
modifications: left off: thioredoxin, N-terminal, cleaved | His6, N-terminal, cleaved | Twin-Strep-tag, C-terminal, state not stated
B3: PPPLx2A (GATAD2A residues 177-235, first two motifs) (peptide, UniProt Q86YP4 177-235, looked up)
chain: QKPTGSVGSTVTTPPPLVRGTQNIPAGKPSLQTSSARMPGSVIPPPLVRGGQQASSKLG
B4: ETO2-NHR3-4 (NHR3 and NHR4 domains of human ETO2, residues 480-597) (domain or fragment, UniProt O75081 480-597, looked up)
chain: GYVPEDIWRKAEEAVNEVKRQAMSELQKAVSDAERKAHELITTERAKMERALAEAKRQASEDALTVINQQEDSSESCWNCGRKASETCSGCNAARYCGSFCQHRDWEKHHHVCGQSLQ
B5: ETO2-NHR3-4 (V497I/A501L) (domain or fragment, human, UniProt O75081 480-597, looked up)
chain: B4 chain with V18I, A22L

Columns and labels:
ETO2-NHR3-4 [1] = assay: ITC with ETO2-NHR3-4 in the presence of PKA; assay type: binding, human; details: ITC KD with vs without PKA (RIIα)
Procedure, shortened: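 ETO2-NHR3-4 (50 μM) is premixed at a 2:1 molar ratio with PKA (RII)α residues 1–45 (100 μM), both bacterially expressed and purified by Ni affinity, TEV cleavage and size exclusion. N-CoRx2A or PPPLx2A peptide (250 μM) is titrated in: 20 × 2 μL injections 180 s apart at 25 °C, in 25 mM Bis-Tris pH 7.2, 100 mM NaCl, 1 mM DTT, 50 μM ZnSO4. KD is fitted by software and reported as mean ± SD of two runs.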

ETO2-NHR4 [2] = target: T1, ETO2-NHR4; assay: 15N-HSQC chemical shift perturbation titration; assay type: binding
NHR3 domain of ETO = details: PKA (RIIα) binding to NHR3 domain of ETO; cited from earlier work
[3] = target: B4; assay: ITC
ETO2-NHR4 [4] = target: T1, ETO2-NHR4; assay: Isothermal titration calorimetry; assay type: binding; details: all four motifs vs single motifs
ETO2-NHR3-4 [5] = assay: Isothermal titration calorimetry; assay type: binding, human; details: ITC KD ratio
[6] = target: B4; assay: ITC; remark: listed apart in the source
SEC-MALS = target: the molecule itself; assay: SEC-MALS
[7] = target: B1; assay: ITC

**Q.** With “PPPLx2A: bacterially expressed GATAD2A residues 177–235, first two motifs (QKPTGSVGSTVTTPPPLVRGTQNIPAGKPSLQTSSARMPGSVIPPPLVRGGQQASSKLG; also: C-terminal Twin-Strep-tag, state not given here)” as the molecule, how does the “reduction of affinity for ETO2-NHR3-4 by PKA (RIIα)” value (ETO2-NHR3-4 [1]) read?
**A.** approximately 10 fold

**Q.** With KYGASSQVVMPPLVRGAQQ-NH2 [MPPL-3] as the molecule, how does the Kd (ETO2-NHR4 [2]) read?
**A.** 249 ± 3 µM

**Q.** Which Kd (NHR3 domain of ETO) does the source give for “PKA (RIIα): cAMP-dependent protein kinase type II-alpha regulatory subunit; residues 1–45 used here” here?
**A.** 0.128 µM

**Q.** With B1 as the molecule, how does the Kd [3] read?
**A.** 3 µM

**Q.** For B2, which “increase of binding affinity compared to the individual binding sites” value (ETO2-NHR4 [4]) is on record?
**A.** up to 10 fold

**Q.** What about the “increase of binding affinity with ETO2-NHR3-4 compared to the NHR4 domain alone” value (ETO2-NHR3-4 [5]) of the same molecule?
**A.** 10 fold

**Q.** Which “KD in the presence of PKA (RIIα)” value [6] does the source give for B3 here?
**A.** 50 µM

**Q.** And the Kd [3]?
**A.** 6 µM

**Q.** For B4, which “stoichiometry N” value (SEC-MALS) is on record?
**A.** 2 and 4

**Q.** For B5, which “stoichiometry N” value (SEC-MALS) is on record?
**A.** 4

**Q.** For DSSESCWNCGRKASETCSGCNAARYCGSFCQHRDWEKHHHVCGQSLQ (domain or fragment, UniProt O75081 551-597, looked up) [ETO2-NHR4 (NHR4 domain of human ETO2, residues 551-597)], which Kd [7] is on record?
**A.** 30 µM
